Reference: ChEMBL document CHEMBL3351507, “11H-Pyrido[3',2':4,5]pyrrolo[3,2-c]cinnoline and pyrido[3',2':4,5]pyrrolo[1,2-c][1,2,3]benzotriazine: two new ring systems with antitumor activity” (2014)
Active and inactive are the calls of the source. The calls are words filed in the database; no cut-off is given here.

Experiments:
CCRF-CEM [1] = test: Cytotoxicity against human vinblastin-resistant CEM cells assessed as growth inhibition after 72 hrs by MTT assay; format: functional
Method in brief: (§1)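 CEMVbl-100 (vinblastine-selected CEM) was grown in RPMI-1640 with 0.1 µg/mL vinblastine. LoVoDoxo was grown in HAM's F12 with 0.1 µg/mL doxorubicin; parental CEM and LoVo were grown without drug. Media had 10% FBS. 5x10^3 cells were seeded, preincubated 24 h at 37 °C, then exposed 72 h to compound (DMSO <1%). Read-out was MTT; GI50 came from dose-response curves of ≥3 experiments. RI = GI50 resistant / GI50 parental.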

[2] = Binding affinity to DNA (unknown origin) at compound to DNA ratio 0.01 to 0.04 by linear dichroism method
Method in brief: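 Linear dichroism spectra were recorded at different compound/DNA ratios in 10 mM phosphate buffer, pH 7.2.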

[3] = Cytotoxicity against human Hs578T cells assessed as growth inhibition after 72 hrs by MTT assay; format: functional; details: Hs-578T
Jurkat [4] = test: Induction of ROS generation in human Jurkat cells at 500 nM after 24 hrs by HE/DCFH2-DA staining-based flow cytometry relative to control; format: functional, cell-based
Method in brief: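 Jurkat cells were exposed to 500 nM compound for 24 h, then loaded in HBSS with 2.5 µM hydroethidine or 0.1 µM H2DCFDA for 30 min at 37 °C. Flow cytometry used 488 nm excitation, with emission at 585 nm (HE) or 530 nm (DCF). Mean ± SEM of 3 experiments.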

SN12C = test: Cytotoxicity against human SN12C cells assessed as growth inhibition after 72 hrs by MTT assay; format: functional
Method in brief: (§2)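 NCI 60-cell-line panel screen. Compounds were tested at 5 concentrations in 10-fold dilution (10^-4 to 10^-8 M) across the full panel. GI50 was taken as the molar concentration giving 50% inhibition of net cell growth.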

SF-268 = test: Cytotoxicity against human SF268 cells assessed as growth inhibition after 72 hrs by MTT assay; format: functional; details: SF-268, 72 h; method in brief: as §2
[5] = molecular target: T1, DNA topoisomerase 1 (Homo sapiens) (UniProt P11387); test: Inhibition of human DNA topoisomerase 1-mediated relaxation of supercoiled pBR322 plasmid DNA at 5 to 100 uM after 30 mins by agarose gel electrophoresis relative to untreated control
T1 sequence (whole entry): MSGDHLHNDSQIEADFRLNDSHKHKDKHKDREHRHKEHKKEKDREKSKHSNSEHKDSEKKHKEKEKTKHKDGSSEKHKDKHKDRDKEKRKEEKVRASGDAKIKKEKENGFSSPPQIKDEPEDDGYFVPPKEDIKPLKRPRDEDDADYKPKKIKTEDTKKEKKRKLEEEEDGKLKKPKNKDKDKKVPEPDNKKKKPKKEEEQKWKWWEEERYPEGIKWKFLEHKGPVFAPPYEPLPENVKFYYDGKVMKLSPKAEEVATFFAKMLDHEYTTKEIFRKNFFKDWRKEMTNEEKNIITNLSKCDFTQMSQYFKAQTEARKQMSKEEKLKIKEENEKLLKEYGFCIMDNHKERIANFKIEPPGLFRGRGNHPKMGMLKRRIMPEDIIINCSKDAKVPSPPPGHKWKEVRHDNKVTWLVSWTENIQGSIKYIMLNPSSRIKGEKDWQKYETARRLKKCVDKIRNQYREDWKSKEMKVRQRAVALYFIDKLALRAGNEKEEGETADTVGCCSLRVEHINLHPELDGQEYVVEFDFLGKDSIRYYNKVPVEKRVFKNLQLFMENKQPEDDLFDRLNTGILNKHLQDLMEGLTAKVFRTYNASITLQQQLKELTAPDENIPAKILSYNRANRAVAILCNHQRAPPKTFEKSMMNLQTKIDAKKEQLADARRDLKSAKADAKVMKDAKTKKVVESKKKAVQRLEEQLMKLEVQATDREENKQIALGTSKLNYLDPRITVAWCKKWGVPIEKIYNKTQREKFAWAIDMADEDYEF
Method in brief: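 Human topoisomerase I (10 units) was incubated with 0.250 µg supercoiled pBR322 and compound (5-100 µM) for 30 min at 37 °C. Buffer: 50 mM Tris-HCl pH 7.5, 50 mM KCl, 0.5 mM DTT, 10 mM MgCl2, 0.1 mM EDTA, 30 µg/mL BSA. Reactions were stopped with 1% SDS and proteinase K (50 µg/mL, 30 min). Samples ran on 0.8% agarose in TAE at 20 V overnight, then were post-stained with ethidium bromide.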

[6] = Cytotoxicity against human OVCAR8 cells assessed as growth inhibition after 72 hrs by MTT assay; format: functional; details: OVCAR-8, 72 h; method in brief: as §2
SW-620 = test: Cytotoxicity against human SW620 cells assessed as growth inhibition after 72 hrs by MTT assay; format: functional; details: SW-620, 72 h; method in brief: as §2
KM12 = test: Cytotoxicity against human KM12 cells assessed as growth inhibition after 72 hrs by MTT assay; format: functional; details: KM12, 72 h
A498 = test: Cytotoxicity against human A498 cells assessed as growth inhibition after 72 hrs by MTT assay; format: functional; details: A498, 72 h
RXF 393 = test: Cytotoxicity against human RXF393 cells assessed as growth inhibition after 72 hrs by MTT assay; format: functional; details: RXF 393, 72 h; method in brief: as §2
DU-145 = test: Cytotoxicity against human DU145 cells assessed as growth inhibition after 72 hrs by MTT assay; format: functional; details: DU-145, 72 h
MDA-MB-231 = test: Cytotoxicity against human MDA-MB-231 cells assessed as growth inhibition after 72 hrs by MTT assay; format: functional; details: MDA-MB-231, 72 h
SNB-75 = test: Cytotoxicity against human SNB75 cells assessed as growth inhibition after 72 hrs by MTT assay; format: functional; details: SNB-75, 72 h; method in brief: as §2
T47D = test: Cytotoxicity against human T47D cells assessed as growth inhibition after 72 hrs by MTT assay; format: functional; method in brief: as §2
Jurkat [7] = test: Induction of apoptosis in human Jurkat cells assessed as lysosomal dysfunction at 250 to 500 nM after 24 hrs by acridine orange staining-based flow cytometry relative to control; format: functional, cell-based
Method in brief: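 Jurkat cells were treated for 24 h at two concentrations, then stained with acridine orange. Flow cytometry (488 nm excitation, FL3 emission) scored red fluorescence of intact lysosomes. Mean ± SEM of at least 3 experiments, compared with control.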

CCRF-CEM [8] = test: Resistance index, ratio of GI50 for human vinblastin-resistant CEM cells to GI50 for human CEM cells; format: functional; method in brief: as §1
MOLT-4 = test: Cytotoxicity against human MOLT4 cells assessed as growth inhibition after 72 hrs by MTT assay; format: functional; details: MOLT-4, 72 h
LoVo = test: Cytotoxicity against human LoVo cells assessed as growth inhibition after 72 hrs by MTT assay; format: functional
Method in brief: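 Cells were grown in medium with 10% heat-inactivated FBS plus penicillin/streptomycin: RPMI-1640 for Jurkat and CEM, DMEM for A-431, HAM's F12 for LoVo. The doxorubicin-resistant LoVo subclone was kept with 0.1 µg/mL doxorubicin. Cells were seeded at 5x10^3 per well and pre-incubated 24 h at 37 °C.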

[9] = Cytotoxicity against human PC3 cells assessed as growth inhibition after 72 hrs by MTT assay; format: functional; details: PC-3, 72 h; method in brief: as §2

Compound	GI50 (CCRF-CEM [1]) [nM]	Activity [2]	GI50 [3] [nM]	Activity (Jurkat [4])	GI50 (SN12C) [nM]	GI50 (SF-268) [nM]	Activity [5]	GI50 [6] [nM]	GI50 (SW-620) [nM]	GI50 (KM12) [nM]	GI50 (A498) [nM]	GI50 (RXF 393) [nM]	GI50 (DU-145) [nM]	GI50 (MDA-MB-231) [nM]	GI50 (SNB-75) [nM]	GI50 (T47D) [nM]	Activity (Jurkat [7])	Ratio (CCRF-CEM [8])	GI50 (MOLT-4) [nM]	GI50 (LoVo) [nM]	further results
COc1ccc2c(c1)nnc1c3cccnc3[nH]c21	1020	Active	3470	Active	1630	730	Active	620	380	1220	8000	660	1880	1420	640	490	inactive	1.57	29	3640	–
O=Nc1c2cccnc2n2nnc3ccc(Cl)cc3c12	–	–	1050	–	1460	1210	–	1800	190	910	1910	560	610	680	1420	260	–	–	18	–	GI50 [9]: 740 nM
COc1cc2nnn3c4ncccc4c(N=O)c3c2cc1OC	510	inactive	6800	Active	1800	490	Active	820	210	1380	15800	400	1990	2600	2250	210	inactive	2.13	< 10	3890	GI50 [9]: 2360 nM
COc1ccc2c(c1)nnn1c3ncccc3c(N=O)c21	440	inactive	1170	Active	1400	470	Active	3900	270	1030	1270	310	1860	1260	850	160	inactive	2	9.4	1280	–
COc1cc2nnc3c4cccnc4[nH]c3c2cc1OC	–	–	3700	–	2270	540	–	1250	440	1910	2740	710	2100	2690	1480	400	–	–	18	–	GI50 [9]: 1490 nM
